pIC50: −log10 of the molar value.
Columns and labels:
[1] = molecular target: Protein polybromo-1 (Homo sapiens) (UniProt Q86U86); experiment: Binding affinity to PB1 assessed as change in melting temperature at 100 uM by differential scanning fluorimetry
In short: (§1)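 Thermal shift by differential scanning fluorimetry on a real-time PCR instrument. Bromodomain protein at 2 μM, compound at 100 μM, in 10 mM HEPES pH 7.5, 500 mM NaCl with SyproOrange dye diluted 1:1000. The observed melting temperature shift was measured in duplicate, and the average was reported.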

[2] = Binding affinity to LOC93349 assessed as change in melting temperature at 100 uM by differential scanning fluorimetry; in short: as §1
[3] = molecular target: T1, CREB-binding protein (Homo sapiens, UniProt Q92793); experiment: Binding affinity to CREBBP assessed as change in melting temperature at 100 uM by differential scanning fluorimetry; in short: as §1
[4] = molecular target: T2, Bromodomain-containing protein 4 (Homo sapiens, UniProt O60885); experiment: Binding affinity to second bromodomain of BRD4 assessed as change in melting temperature at 100 uM by differential scanning fluorimetry; in short: as §1
[5] = molecular target: T2, Bromodomain-containing protein 4; experiment: Binding affinity to first bromodomain of BRD4 assessed as change in melting temperature at 100 uM by differential scanning fluorimetry; in short: as §1
[6] = molecular target: Bromodomain-containing protein 3 (Homo sapiens) (UniProt Q15059); experiment: Binding affinity to second bromodomain of BRD3 assessed as change in melting temperature at 100 uM by differential scanning fluorimetry; in short: as §1
Bromodomain-containing protein 3 (Homo sapiens), sequence (Q15059 2-726 limits assumed): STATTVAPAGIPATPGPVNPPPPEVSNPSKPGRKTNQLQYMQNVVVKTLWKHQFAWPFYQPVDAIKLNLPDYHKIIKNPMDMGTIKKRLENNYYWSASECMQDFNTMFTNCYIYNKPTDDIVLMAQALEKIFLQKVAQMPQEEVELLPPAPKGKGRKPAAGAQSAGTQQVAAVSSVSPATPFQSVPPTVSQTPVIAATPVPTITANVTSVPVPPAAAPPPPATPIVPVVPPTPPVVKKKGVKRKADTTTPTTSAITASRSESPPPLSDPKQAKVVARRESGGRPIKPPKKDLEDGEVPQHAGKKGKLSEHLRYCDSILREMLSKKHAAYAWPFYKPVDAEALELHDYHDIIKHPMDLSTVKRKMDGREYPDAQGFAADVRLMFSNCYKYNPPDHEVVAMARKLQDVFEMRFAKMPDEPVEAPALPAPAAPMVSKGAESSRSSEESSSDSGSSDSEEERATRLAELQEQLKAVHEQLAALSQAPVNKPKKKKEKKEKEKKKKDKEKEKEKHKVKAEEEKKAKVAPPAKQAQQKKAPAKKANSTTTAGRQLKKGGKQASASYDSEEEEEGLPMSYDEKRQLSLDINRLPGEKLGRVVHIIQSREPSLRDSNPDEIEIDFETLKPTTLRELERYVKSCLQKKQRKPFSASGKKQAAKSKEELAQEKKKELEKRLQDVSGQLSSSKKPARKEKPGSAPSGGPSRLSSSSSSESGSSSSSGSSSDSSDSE

[7] = molecular target: Bromodomain-containing protein 3 (Homo sapiens) (UniProt Q15059); experiment: Binding affinity to first bromodomain of BRD3 assessed as change in melting temperature at 100 uM by differential scanning fluorimetry; in short: as §1
[8] = molecular target: T3, Bromodomain-containing protein 2 (Homo sapiens, UniProt P25440); experiment: Binding affinity to second bromodomain of BRD2 assessed as change in melting temperature at 100 uM by differential scanning fluorimetry; in short: as §1
[9] = molecular target: T3, Bromodomain-containing protein 2; experiment: Binding affinity to first bromodomain of BRD2 assessed as change in melting temperature at 100 uM by differential scanning fluorimetry; in short: as §1
[10] = molecular target: T1, CREB-binding protein; experiment: Displacement of H3K56Ac from human CREBBP by peptide displacement assay
Target sequence in this assay (Q92793 whole entry): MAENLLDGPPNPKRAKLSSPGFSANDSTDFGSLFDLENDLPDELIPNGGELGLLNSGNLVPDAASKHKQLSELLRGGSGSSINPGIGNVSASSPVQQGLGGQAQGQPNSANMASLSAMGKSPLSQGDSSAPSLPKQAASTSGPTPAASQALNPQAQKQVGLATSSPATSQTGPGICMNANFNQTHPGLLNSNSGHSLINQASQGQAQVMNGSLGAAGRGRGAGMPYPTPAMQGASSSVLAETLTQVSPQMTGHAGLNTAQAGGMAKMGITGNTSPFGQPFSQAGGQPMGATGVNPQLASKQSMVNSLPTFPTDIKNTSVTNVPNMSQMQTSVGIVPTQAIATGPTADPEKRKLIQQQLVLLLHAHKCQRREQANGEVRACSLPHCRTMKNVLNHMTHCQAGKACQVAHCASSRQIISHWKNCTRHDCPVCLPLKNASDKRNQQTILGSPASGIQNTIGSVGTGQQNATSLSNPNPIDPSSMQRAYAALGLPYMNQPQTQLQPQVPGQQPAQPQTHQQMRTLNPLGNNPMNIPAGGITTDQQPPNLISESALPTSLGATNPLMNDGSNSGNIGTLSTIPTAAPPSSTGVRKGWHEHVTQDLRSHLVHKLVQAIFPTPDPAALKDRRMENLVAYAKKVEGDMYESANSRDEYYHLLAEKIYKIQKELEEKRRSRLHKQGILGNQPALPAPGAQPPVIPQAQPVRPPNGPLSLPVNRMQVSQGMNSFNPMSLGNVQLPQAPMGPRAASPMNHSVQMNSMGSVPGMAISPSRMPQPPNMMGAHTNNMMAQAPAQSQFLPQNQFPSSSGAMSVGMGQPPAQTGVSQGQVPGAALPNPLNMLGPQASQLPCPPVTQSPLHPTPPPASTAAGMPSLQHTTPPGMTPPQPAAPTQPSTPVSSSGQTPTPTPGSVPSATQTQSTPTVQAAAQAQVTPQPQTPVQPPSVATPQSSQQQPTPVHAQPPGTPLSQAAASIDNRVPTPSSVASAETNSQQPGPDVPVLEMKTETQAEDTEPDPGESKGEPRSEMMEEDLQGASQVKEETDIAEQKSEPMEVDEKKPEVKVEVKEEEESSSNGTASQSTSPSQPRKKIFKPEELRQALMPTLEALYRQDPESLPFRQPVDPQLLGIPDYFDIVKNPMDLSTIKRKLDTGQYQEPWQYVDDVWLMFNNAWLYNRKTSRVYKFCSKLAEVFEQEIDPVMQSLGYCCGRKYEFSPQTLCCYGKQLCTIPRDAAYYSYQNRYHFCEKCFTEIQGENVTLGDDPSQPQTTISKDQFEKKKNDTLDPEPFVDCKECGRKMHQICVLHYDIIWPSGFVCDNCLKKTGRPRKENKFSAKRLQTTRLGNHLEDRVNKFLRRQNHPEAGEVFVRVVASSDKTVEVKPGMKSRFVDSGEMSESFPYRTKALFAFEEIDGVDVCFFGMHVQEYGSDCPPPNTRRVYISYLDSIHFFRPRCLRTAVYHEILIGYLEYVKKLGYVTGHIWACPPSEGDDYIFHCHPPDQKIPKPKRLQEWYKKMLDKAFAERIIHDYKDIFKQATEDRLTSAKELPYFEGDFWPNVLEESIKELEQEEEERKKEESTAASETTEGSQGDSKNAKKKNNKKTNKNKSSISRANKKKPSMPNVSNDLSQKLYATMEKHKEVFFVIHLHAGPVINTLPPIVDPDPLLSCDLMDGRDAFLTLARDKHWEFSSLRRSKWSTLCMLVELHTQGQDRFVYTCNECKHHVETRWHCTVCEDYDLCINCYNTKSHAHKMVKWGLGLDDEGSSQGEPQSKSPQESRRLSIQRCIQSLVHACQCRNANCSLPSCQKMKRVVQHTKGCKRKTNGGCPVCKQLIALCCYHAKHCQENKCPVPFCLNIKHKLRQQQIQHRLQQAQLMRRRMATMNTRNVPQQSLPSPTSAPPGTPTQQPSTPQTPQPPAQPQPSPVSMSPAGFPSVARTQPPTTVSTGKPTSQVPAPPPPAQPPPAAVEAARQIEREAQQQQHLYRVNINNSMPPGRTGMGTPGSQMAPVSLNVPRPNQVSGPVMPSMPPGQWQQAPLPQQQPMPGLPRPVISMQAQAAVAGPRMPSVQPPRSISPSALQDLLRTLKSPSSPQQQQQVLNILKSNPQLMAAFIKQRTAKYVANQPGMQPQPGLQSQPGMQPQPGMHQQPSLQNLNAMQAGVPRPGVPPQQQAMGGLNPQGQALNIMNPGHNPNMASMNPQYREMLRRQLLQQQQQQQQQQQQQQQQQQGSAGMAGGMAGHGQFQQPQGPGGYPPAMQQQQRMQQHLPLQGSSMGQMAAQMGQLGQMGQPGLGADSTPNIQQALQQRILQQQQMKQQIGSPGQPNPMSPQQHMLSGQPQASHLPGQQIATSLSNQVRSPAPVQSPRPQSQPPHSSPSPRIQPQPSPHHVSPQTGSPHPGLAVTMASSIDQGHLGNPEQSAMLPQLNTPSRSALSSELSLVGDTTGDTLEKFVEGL

[11] = molecular target: T3, Bromodomain-containing protein 2; experiment: Displacement of H4Ac4 peptide from first bromodomain of human BRD2 by peptide displacement assay
In short: (§2)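 AlphaScreen displacement of a biotinylated tetra-acetylated H4 peptide (SGRGK(Ac)GGK(Ac)GLGK(Ac)GGAK(Ac)RHRK(Biotin)) from the bromodomain. Run in duplicate on one plate.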

[12] = molecular target: T2, Bromodomain-containing protein 4; experiment: Displacement of H4Ac4 peptide from first bromodomain of human BRD4 by peptide displacement assay; in short: as §2
[13] = molecular target: Bromodomain testis-specific protein (Homo sapiens) (UniProt Q58F21); experiment: Binding affinity to BRDT assessed as change in melting temperature at 100 uM by differential scanning fluorimetry; in short: as §1
[14] = molecular target: T4, Bromodomain adjacent to zinc finger domain protein 2B (Homo sapiens, UniProt Q9UIF8); experiment: Binding affinity to BAZ2B assessed as change in melting temperature at 100 uM by differential scanning fluorimetry; in short: as §1
[15] = molecular target: Histone acetyltransferase KAT2B (Homo sapiens) (UniProt Q92831); experiment: Binding affinity to PCAF assessed as change in melting temperature at 100 uM by differential scanning fluorimetry; in short: as §1
[16] = molecular target: T4, Bromodomain adjacent to zinc finger domain protein 2B; experiment: Inhibition of BAZ2B
[17] = molecular target: T1, CREB-binding protein; experiment: Inhibition of CREBBP
In short: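 AlphaScreen peptide-displacement assay with the CREBBP bromodomain, using a biotinylated H3K56Ac histone peptide as the displaced ligand. Each concentration was run in duplicate on the same plate. IC50 was obtained by sigmoidal curve fitting of the duplicate data and reported with 95% confidence intervals, taken from a single assay.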
Target sequence in this assay (Q92793 whole entry): as above

Protein polybromo-1 (Homo sapiens), sequence (Q86U86 whole entry): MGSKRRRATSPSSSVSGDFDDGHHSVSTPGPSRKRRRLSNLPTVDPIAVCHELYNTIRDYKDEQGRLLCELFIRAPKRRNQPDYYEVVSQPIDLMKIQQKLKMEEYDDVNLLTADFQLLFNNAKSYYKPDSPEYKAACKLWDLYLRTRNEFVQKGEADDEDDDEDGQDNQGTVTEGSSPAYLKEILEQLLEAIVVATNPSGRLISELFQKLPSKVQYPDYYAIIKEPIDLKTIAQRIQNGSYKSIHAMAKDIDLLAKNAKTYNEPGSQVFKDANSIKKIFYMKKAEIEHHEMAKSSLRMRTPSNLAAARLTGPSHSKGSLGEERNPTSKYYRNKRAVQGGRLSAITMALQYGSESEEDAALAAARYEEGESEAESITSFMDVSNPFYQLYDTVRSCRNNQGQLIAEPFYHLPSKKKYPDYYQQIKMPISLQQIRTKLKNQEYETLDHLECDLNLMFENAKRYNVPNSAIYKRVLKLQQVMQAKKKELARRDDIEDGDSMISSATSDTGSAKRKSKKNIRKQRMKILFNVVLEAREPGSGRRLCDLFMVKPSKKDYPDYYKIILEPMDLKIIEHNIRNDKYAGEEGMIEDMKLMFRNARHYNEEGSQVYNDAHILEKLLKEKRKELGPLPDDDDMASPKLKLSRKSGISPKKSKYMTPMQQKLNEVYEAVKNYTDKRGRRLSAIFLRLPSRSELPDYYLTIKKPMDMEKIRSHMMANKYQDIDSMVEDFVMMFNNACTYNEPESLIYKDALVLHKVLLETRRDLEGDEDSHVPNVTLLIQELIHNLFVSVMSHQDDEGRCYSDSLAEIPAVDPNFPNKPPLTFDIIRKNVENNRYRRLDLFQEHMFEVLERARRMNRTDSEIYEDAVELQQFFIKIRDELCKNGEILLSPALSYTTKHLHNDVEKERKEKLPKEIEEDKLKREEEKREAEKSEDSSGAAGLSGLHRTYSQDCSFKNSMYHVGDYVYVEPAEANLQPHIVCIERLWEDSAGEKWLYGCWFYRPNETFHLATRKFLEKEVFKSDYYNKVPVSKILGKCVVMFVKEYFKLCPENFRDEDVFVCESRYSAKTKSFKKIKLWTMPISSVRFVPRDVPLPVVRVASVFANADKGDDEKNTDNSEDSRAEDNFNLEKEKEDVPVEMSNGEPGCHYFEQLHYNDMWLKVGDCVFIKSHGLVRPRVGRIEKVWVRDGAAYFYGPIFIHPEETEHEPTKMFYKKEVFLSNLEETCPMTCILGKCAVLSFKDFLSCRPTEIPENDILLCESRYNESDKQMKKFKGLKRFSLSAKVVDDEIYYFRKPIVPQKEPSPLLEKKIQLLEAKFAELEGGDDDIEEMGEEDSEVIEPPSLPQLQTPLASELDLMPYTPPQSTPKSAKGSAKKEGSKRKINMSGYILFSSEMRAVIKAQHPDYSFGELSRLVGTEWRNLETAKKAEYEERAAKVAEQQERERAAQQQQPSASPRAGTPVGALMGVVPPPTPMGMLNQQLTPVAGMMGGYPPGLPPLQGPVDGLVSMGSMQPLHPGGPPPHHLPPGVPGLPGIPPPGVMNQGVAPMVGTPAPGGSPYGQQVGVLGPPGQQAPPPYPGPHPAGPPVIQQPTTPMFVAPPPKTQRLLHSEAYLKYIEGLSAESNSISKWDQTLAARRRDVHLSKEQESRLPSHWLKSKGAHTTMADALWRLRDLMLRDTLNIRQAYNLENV

| SMILES | ΔTm [1] | ΔTm [2] | ΔTm [3] | ΔTm [4] | ΔTm [5] | ΔTm [6] | ΔTm [7] | ΔTm [8] | ΔTm [9] | pIC50 [10] | pIC50 [11] | pIC50 [12] | ΔTm [13] | ΔTm [14] | ΔTm [15] | pIC50 [16] | pIC50 [17] |
| --- | --- | --- | --- | --- | --- | --- | --- | --- | --- | --- | --- | --- | --- | --- | --- | --- | --- |
| Cc1noc(C)c1-c1ccccc1 | 0 °C | -0.6 °C | 0.6 °C | 2.6 °C | 2 °C | 1.9 °C | 1.6 °C | 2.1 °C | 0.9 °C | < 3.70 | 4.46 | 4.07 | 0 °C | -0.1 °C | -0.8 °C |  |  |
| CCOC(=O)c1cc(OCC)cc(-c2c(C)noc2C)c1 | -0.1 °C | -0.2 °C | -0.2 °C | 3.8 °C | 3.7 °C | 3.8 °C | 3.6 °C | 3.3 °C | 2.3 °C | 4.31 | 5.48 | 5.11 | 1.1 °C |  |  |  |  |
| CCOc1cccc(-c2c(C)noc2C)c1 | -0.2 °C | -0.9 °C | 0.7 °C | 4 °C | 2.8 °C | 4.2 °C | 2.7 °C | 3.7 °C | 1.3 °C | 4.06 | 5.13 | 4.63 | -0.4 °C |  |  |  |  |
| Cc1noc(C)c1-c1ccc2c(c1)CN(C)C(=O)N2 | 0.7 °C | -0.2 °C | 3.8 °C |  | 8 °C | 6.8 °C | 7.2 °C | 6.2 °C | 5.4 °C | 5.47 |  |  | 3.2 °C |  |  |  |  |

The remaining lines, values ahead:

| ΔTm [1] | ΔTm [2] | ΔTm [3] | ΔTm [4] | ΔTm [5] | ΔTm [6] | ΔTm [7] | ΔTm [8] | ΔTm [9] | pIC50 [10] | pIC50 [11] | pIC50 [12] | ΔTm [13] | ΔTm [14] | ΔTm [15] | pIC50 [16] | pIC50 [17] | SMILES |
| --- | --- | --- | --- | --- | --- | --- | --- | --- | --- | --- | --- | --- | --- | --- | --- | --- | --- |
| -0.3 °C | -1 °C | 3.4 °C | 6.5 °C | 5.1 °C | 6 °C | 4.8 °C | 5.3 °C | 3.2 °C | 4.89 | 5.64 | 5.12 |  |  |  |  |  | CCOc1cc(C(C)=O)cc(-c2c(C)noc2C)c1 |
|  |  |  |  |  |  |  |  |  |  |  |  |  |  |  | 1.47 | 2.64 | CN1CCCC1=O [METHYLPYRROLIDONE] |
| -0.3 °C | -0.9 °C | 1.2 °C | 1.9 °C | 2.1 °C | 2.9 °C | 2 °C | 2.6 °C | 1.3 °C | 4.25 | 5.22 | 4.61 | -0.2 °C |  |  |  |  | CC(=O)c1cccc(-c2c(C)noc2C)c1 |
| -0.1 °C | -1.2 °C | 2.9 °C | 2.2 °C | 2.3 °C | 2.6 °C | 2.2 °C | 2.5 °C | 1.1 °C | 4.49 | 4.55 | 4.29 | -0.8 °C | -0.1 °C | -0.5 °C |  |  | CCOc1cc(C(=O)O)cc(-c2c(C)noc2C)c1 |
| 0.2 °C | -0.8 °C | 1.5 °C | 6.3 °C | 5.4 °C | 6.5 °C | 5.3 °C | 5.6 °C | 3.3 °C | 4.34 | 5.38 | 5.01 | 1.6 °C | 0.2 °C | 0 °C |  |  | Cc1noc(C)c1-c1cccc(C(C)O)c1 (racemic) |
| 0 °C | -0.9 °C | 4 °C | 8 °C | 8.5 °C | 8.9 °C | 8.5 °C | 8.3 °C | 6.1 °C | 4.55 | 5.80 | 5.32 | 3.5 °C |  |  |  |  | CCOc1cc(-c2c(C)noc2C)cc(C(C)O)c1 (racemic) |
